# Source: PubChem (Broad Institute)
# A1 apoptosis 2 – A1 inhibitors via caspase activation, primary screen, cell-based, luminescence, HTS, two replicates; AID 2465, 2010; caspase activation, % (concentration not given with the values); MEF A1-2A-BIM cells, caspase-Glo luminescence, 3 h; percent of clofoctol response, DMSO zero; 24,000 tested, under 10 active; in the data active = caspase activation above about 5.9%; inconclusive = no clear call, values can overlap the other calls; inactive = below about 2.2%
#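 System: mouse embryonic fibroblasts co-expressing A1 and BIM (A1-2A-BIM), primed for A1 dependence; amount: 2500 cells/well; doses: 50 nL pinned compound; schedule: cells settled overnight, compound exposure 3 h at 37 °C, 5% CO2; detection: Caspase-Glo 3/7 luminescence, 1 h at room temperature; read-out: Caspase-3/7 activation, seen as rise in luminescence signal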
# INS-1E ATP HTS – protection of INS-1E cells from cytokine death, primary screen, ATP luminescence, single point; hit rate 0.1% among 20,000; INS-1E cytokine-induced death, 48 h; normalised: neutral wells 0, positive control 100; protection from cytokine-induced ATP loss, % at 10 µM; AID 488910, 2010;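 active = mean replicate protection from cytokine-induced ATP loss at least 50% and at least 75% of replicates each reaching 50%; inconclusive = meets only one of the two criteria, mean or replicate share; inactive = fails both the mean and replicate share criteria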
#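 assay system = INS-1E rat insulinoma cells | amount = 8000 cells per well | medium = phenol-red-free RPMI with 5% fetal bovine serum | doses = one compound concentration, pin transfer | timing = 48 h cytokine plus compound treatment, 10 min reagent incubation | also added = IL-1β, TNF-α and IFN-γ cytokine mix | signal = CellTiter-Glo luminescence measuring cellular ATP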
# T cruzi intra – inhibitors of intracellular Trypanosoma cruzi, primary screen, cell-based, plate reader, single point, set 2. intracellular Trypanosoma cruzi in host cells. activity score (inhibition), % at 5.01 µM. hit rate 4.9% among 22,000. AID 651903, 2012; in the data active = activity score above about 55%; inconclusive = no clear call, values can overlap the other calls;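 note: parasites and compound incubated about four days before reading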
# A number is an active result; . = inactive; ? = inconclusive; / = no result shown. Only a selection was taken, and hits are over-represented in it overall.
SMILES,A1 apoptosis 2,INS-1E ATP HTS,T cruzi intra
Cc1noc(C)c1S(=O)(=O)Nc1ccc2c(c1)CC(=O)N([C@@H](C)CO)C[C@H](C)[C@H](CN(C)Cc1ccc(C(=O)Nc3ccccc3N)cc1)O2,.,/,/
C[C@H](CO)N1C[C@H](C)[C@H](CN(C)Cc2ccc(Cl)c(Cl)c2)Oc2ccc(NC(=O)Nc3cccc4ccccc34)cc2CC1=O,.,.,68.5
C[C@@H]1CN([C@@H](C)CO)C(=O)c2cccc(NC(=O)NC3CCCCC3)c2O[C@@H]1CN(C)Cc1ccccc1,.,.,.
C[C@@H]1CN([C@H](C)CO)C(=O)c2cccc(NS(=O)(=O)c3ccc(F)cc3)c2O[C@@H]1CN(C)C(=O)NC1CCCCC1,.,.,.
C[C@H]1CN([C@@H](C)CO)C(=O)c2cccc(N(C)C)c2O[C@H]1CN(C)Cc1ccc(C(=O)Nc2ccccc2N)cc1,.,.,58.8
C[C@H]1CN([C@@H](C)CO)C(=O)c2cccc(NC(=O)C3CCOCC3)c2O[C@H]1CN(C)Cc1ccccc1,.,.,.
COc1cccc(S(=O)(=O)N(C)C[C@@H]2Oc3ncc(C#Cc4ccc(OC)c(OC)c4)cc3C(=O)N([C@H](C)CO)C[C@@H]2C)c1,.,.,.
C[C@H]1CCCCO[C@@H](CN(C)C(=O)CCC(F)(F)F)[C@@H](C)CN([C@@H](C)CO)C(=O)c2cc(NS(=O)(=O)c3cn(C)cn3)ccc2O1,.,/,/
C[C@H](CO)N1C[C@H](C)[C@H](CN(C)Cc2cccc(C(F)(F)F)c2)Oc2ncc(-c3ccc(F)cc3)cc2C1=O,/,/,59
C[C@@H]1CN([C@@H](C)CO)C(=O)c2cccc(NC(=O)c3ccncc3)c2O[C@H]1CN(C)Cc1ccccc1,/,.,79.3
COc1ccc(NC(=O)Nc2cccc3c2O[C@H](CN(C)Cc2ccc(C(=O)Nc4ccccc4N)cc2)[C@H](C)CN([C@H](C)CO)C3=O)cc1,/,.,61.3
C[C@@H]1CN([C@H](C)CO)C(=O)c2cc(NS(C)(=O)=O)ccc2O[C@@H]1CN(C)S(=O)(=O)c1cn(C)cn1,.,.,.
C[C@@H]1CN([C@@H](C)CO)C(=O)Cc2cc(NC(=O)c3ccncc3)ccc2O[C@@H]1CN(C)Cc1ccccc1,/,.,.
C[C@H](CO)N1C[C@H](C)[C@H](CN(C)C(=O)NC2CCCCC2)Oc2ncc(C#Cc3ccc(C(F)(F)F)cc3)cc2C1=O,/,.,88.3
C[C@@H]1CN([C@H](C)CO)C(=O)c2cc(NS(C)(=O)=O)ccc2O[C@@H]1CN(C)C(=O)Nc1ccccc1,.,.,.
C[C@@H]1CN([C@H](C)CO)C(=O)c2cccc(NS(=O)(=O)c3cccs3)c2O[C@@H]1CN(C)Cc1ccc(C(=O)O)cc1,.,.,67.7
C[C@@H]1CN([C@@H](C)CO)C(=O)Cc2cc(NC(=O)Nc3ccc(C(F)(F)F)cc3)ccc2O[C@@H]1CN(C)Cc1ccc(C(=O)O)cc1,.,.,.
C[C@H]1CN([C@@H](C)CO)C(=O)c2cc(NC(=O)NC3CCCCC3)ccc2O[C@H]1CN(C)Cc1ccc2c(c1)OCO2,.,.,58.4
C[C@H]1CN([C@@H](C)CO)C(=O)c2cccc(NC(=O)Nc3ccc(F)cc3)c2O[C@@H]1CN(C)C(=O)Nc1ccc(C(F)(F)F)cc1,.,.,.
C[C@@H]1CN([C@H](C)CO)C(=O)CCCn2nncc2CO[C@@H]1CN(C)C(=O)Nc1ccccc1F,.,/,.
C[C@@H]1CN([C@@H](C)CO)C(=O)c2cccc(NC(=O)c3ccc(-c4nccs4)cc3)c2O[C@H]1CN(C)S(=O)(=O)c1ccc(Cl)cc1,/,.,.
Cc1noc(C)c1S(=O)(=O)Nc1ccc2c(c1)C(=O)N([C@@H](C)CO)C[C@@H](C)[C@@H](CN(C)Cc1ccc(C(=O)Nc3ccccc3N)cc1)O2,.,.,.
C[C@H](CO)N1C[C@H](C)[C@H](CN(C)Cc2ccc(-c3ccccc3)cc2)Oc2ccc(NC(=O)Nc3ccccc3)cc2CC1=O,/,.,?
C[C@H](CO)N1C[C@H](C)[C@H](CN(C)Cc2ccc3c(c2)OCO3)Oc2ncc(-c3cccc(C(F)(F)F)c3)cc2C1=O,.,.,62
C[C@@H]1CCCCO[C@@H](CN(C)Cc2ccc(Cl)c(Cl)c2)[C@@H](C)CN([C@H](C)CO)C(=O)c2cc(NC(=O)C3CCCCC3)ccc2O1,/,.,88
SMILES,A1 apoptosis 2,INS-1E ATP HTS,T cruzi intra
COc1ccc(NC(=O)Nc2ccc3c(c2)C(=O)N([C@H](C)CO)C[C@@H](C)[C@@H](CN(C)C(=O)Nc2cccc4ccccc24)O3)cc1,.,.,.
C[C@H]1CCCCO[C@H](CN(C)C(=O)Nc2ccc(C(F)(F)F)cc2)[C@@H](C)CN([C@@H](C)CO)C(=O)c2cc(NC(=O)Cc3ccccc3)ccc2O1,.,/,/
C[C@@H]1CN([C@@H](C)CO)C(=O)Cc2cc(NC(=O)c3ccncc3)ccc2O[C@@H]1CN(C)C(=O)Nc1cccc2ccccc12,.,.,.
C[C@@H]1CN([C@H](C)CO)C(=O)c2cccc(NS(=O)(=O)c3cn(C)cn3)c2O[C@H]1CN(C)C(=O)Nc1ccc(F)cc1,/,.,.
CC(C)NC(=O)Nc1ccc2c(c1)C(=O)N([C@@H](C)CO)C[C@H](C)[C@@H](CN(C)Cc1ccncc1)O2,/,/,.
C[C@H](CO)N1C[C@H](C)[C@H](CN(C)S(=O)(=O)c2ccc(Cl)cc2)Oc2ccc(NS(=O)(=O)c3ccccc3)cc2C1=O,/,/,62
C[C@@H]1CN([C@@H](C)CO)C(=O)c2cccc(NS(=O)(=O)c3ccc(Cl)cc3)c2O[C@@H]1CN(C)Cc1ccc(-c2ccccc2)cc1,.,.,63.1
C[C@H]1CN([C@@H](C)CO)C(=O)Cc2cc(NS(=O)(=O)c3cccs3)ccc2O[C@@H]1CN(C)Cc1ccc(-c2ccccc2)cc1,.,.,56
C[C@H]1CN([C@@H](C)CO)C(=O)c2cc(NC(=O)NC3CCCCC3)ccc2O[C@@H]1CN(C)Cc1ccc2c(c1)OCO2,.,.,.
Cc1noc(C)c1S(=O)(=O)N(C)C[C@@H]1OCCCC[C@@H](C)Oc2ccc(NS(=O)(=O)c3cccs3)cc2C(=O)N([C@@H](C)CO)C[C@H]1C,.,/,/
C[C@H](CO)N1C[C@H](C)[C@H](CN(C)S(=O)(=O)c2ccc(F)cc2)OCCCC[C@H](C)Oc2ccc(NS(=O)(=O)c3cn(C)cn3)cc2C1=O,.,/,/
C[C@@H]1CN([C@@H](C)CO)C(=O)c2cc(N(C)C)ccc2O[C@@H]1CN(C)Cc1ccc(-c2ccccc2)cc1,/,.,64.5
C[C@@H]1CN([C@H](C)CO)C(=O)Cc2cc(NC(=O)Nc3cccc4ccccc34)ccc2O[C@@H]1CN(C)Cc1ccc(Cl)c(Cl)c1,/,.,68.1
C[C@H]1CN([C@@H](C)CO)C(=O)c2cccc(NC(=O)Nc3ccc(F)cc3)c2O[C@H]1CN(C)Cc1ccc(C(=O)Nc2ccccc2N)cc1,/,.,58.7
